Experimental data from ChEMBL document CHEMBL4477233, “Discovery of novel TAOK2 inhibitor scaffolds from high-throughput screening” (Bioorg Med Chem Lett, 2016).
Active and inactive are the calls of the source. The calls are words filed in the database; no cut-off is given here.

Legend:
[1] = biological target: T1, Serine/threonine-protein kinase TAO2 (Homo sapiens) (UniProt Q9UL54); assay: Inhibition of TAOK2 in human U2OS cells assessed as inhibition of cellular autophagy measured as P62 accumulation at 50 uM after 24 hrs by western blot analysis; assay type: cell-based
T1 sequence (whole entry): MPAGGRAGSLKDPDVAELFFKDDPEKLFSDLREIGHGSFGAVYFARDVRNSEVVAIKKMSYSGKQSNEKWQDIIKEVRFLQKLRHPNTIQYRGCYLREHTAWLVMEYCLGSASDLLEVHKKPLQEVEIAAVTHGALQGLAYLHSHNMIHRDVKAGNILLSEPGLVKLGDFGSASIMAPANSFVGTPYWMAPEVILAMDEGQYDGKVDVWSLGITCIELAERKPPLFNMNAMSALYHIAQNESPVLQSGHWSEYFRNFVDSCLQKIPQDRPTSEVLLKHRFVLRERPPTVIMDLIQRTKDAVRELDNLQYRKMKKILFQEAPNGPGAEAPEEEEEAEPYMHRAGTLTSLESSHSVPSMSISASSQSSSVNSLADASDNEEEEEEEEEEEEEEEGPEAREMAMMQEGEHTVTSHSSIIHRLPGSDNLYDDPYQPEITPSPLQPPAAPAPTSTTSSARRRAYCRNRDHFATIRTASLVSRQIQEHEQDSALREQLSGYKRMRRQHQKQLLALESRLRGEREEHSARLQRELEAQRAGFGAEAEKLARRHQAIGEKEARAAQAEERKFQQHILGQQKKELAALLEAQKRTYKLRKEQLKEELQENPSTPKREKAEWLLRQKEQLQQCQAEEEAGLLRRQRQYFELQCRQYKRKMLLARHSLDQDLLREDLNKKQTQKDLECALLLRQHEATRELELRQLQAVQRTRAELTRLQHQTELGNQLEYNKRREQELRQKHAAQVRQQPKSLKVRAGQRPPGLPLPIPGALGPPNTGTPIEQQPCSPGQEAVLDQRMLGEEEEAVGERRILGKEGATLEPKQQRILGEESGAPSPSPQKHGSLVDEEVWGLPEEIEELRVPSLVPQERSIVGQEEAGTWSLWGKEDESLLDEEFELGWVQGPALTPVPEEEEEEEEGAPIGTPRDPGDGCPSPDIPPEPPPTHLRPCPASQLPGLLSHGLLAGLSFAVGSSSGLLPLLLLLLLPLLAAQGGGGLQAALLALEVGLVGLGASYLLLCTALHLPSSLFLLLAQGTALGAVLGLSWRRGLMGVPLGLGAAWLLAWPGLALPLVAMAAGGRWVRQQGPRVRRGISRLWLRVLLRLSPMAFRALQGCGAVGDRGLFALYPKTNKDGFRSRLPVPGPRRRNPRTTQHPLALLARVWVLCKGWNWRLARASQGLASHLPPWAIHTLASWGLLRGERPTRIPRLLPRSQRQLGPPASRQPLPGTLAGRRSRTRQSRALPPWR
How it was run: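 GFP–LC3-expressing U2OS cells were treated for 24 h with compound at 50 µM or with DMSO alone. p62 (SQSTM1) abundance was then assessed by Western blotting as a readout of autophagic degradation.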

[2] = biological target: T1, Serine/threonine-protein kinase TAO2 (Homo sapiens); assay: Inhibition of TAOK2 in human U2OS cells assessed as inhibition of cellular autophagy measured as GFP-LC3 accumulation at 50 uM after 24 hrs by flow cytometric analysis; assay type: cell-based
How it was run: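 U2OS cells stably expressing GFP–LC3 were exposed to compound at 50 µM in the medium for 24 h. GFP fluorescence was read by flow cytometry. The median value from 20,000 cells per condition was normalized to DMSO vehicle within each experiment. Data are mean + SD of >2 independent experiments, compared with vehicle by unpaired t test.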

[3] = biological target: MAP kinase p38 (Homo sapiens) (UniProt O15264+Q15759+Q16539+P53778); assay: Binding affinity to p38 (unknown origin) assessed as change in melting temperature at 1 uM by SYPRO orange dye-based DSF analysis; assay type: protein assay
How it was run: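 Differential scanning fluorimetry: each compound's melting-temperature shift (ΔTm, °C) was measured on the kinase protein. Compounds giving a TAOK2 ΔTm above 0.5 °C were also run against p38 and ASK1. Selectivity (ΔΔTm) was taken as the TAOK2 ΔTm minus the p38 or ASK1 ΔTm.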

[4] = biological target: T1, Serine/threonine-protein kinase TAO2 (Homo sapiens); assay: Inhibition of human TAO2; details: concentration not given here
[5] = biological target: T2, Serine/threonine-protein kinase TAO2 (Rattus norvegicus, UniProt Q9JLS3); assay: Inhibition of rat TAOK2 (1 to 320 residues) expressed in Baculovirus/insect cell expression system assessed as remaining activity using MBP as substrate and [32P]ATP measured after 10 mins by Kinase-Glo assay
T2 sequence (Q9JLS3 whole entry): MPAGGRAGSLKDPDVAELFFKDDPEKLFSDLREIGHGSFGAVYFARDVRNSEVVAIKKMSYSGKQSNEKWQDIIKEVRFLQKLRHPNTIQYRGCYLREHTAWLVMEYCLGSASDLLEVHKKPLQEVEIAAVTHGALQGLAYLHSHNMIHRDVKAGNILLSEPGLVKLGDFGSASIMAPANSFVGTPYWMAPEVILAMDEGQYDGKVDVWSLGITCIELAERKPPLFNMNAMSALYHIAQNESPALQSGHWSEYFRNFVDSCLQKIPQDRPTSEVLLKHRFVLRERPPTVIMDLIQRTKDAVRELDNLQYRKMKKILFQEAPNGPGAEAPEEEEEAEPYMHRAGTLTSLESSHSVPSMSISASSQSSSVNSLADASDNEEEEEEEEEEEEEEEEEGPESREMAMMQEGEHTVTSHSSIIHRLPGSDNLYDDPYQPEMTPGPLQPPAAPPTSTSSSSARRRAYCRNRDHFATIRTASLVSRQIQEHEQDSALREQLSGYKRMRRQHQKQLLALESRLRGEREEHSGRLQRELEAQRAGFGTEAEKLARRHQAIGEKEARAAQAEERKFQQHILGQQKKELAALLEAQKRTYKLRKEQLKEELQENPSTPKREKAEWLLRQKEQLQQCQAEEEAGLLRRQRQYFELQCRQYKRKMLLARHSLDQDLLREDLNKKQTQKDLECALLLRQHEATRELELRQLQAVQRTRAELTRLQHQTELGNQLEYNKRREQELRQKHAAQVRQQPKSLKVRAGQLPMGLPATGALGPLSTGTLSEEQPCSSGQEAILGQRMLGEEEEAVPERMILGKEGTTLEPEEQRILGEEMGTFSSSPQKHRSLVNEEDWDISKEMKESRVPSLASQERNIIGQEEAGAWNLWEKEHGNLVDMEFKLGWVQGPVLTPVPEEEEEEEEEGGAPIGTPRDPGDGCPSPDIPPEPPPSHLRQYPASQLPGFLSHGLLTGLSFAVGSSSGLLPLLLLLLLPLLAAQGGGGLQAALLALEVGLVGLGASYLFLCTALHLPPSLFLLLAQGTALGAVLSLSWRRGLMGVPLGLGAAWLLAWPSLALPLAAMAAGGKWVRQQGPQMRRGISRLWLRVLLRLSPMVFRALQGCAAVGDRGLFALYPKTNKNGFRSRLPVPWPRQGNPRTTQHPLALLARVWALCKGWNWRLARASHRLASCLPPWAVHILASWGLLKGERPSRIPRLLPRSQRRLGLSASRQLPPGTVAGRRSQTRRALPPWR

inhibition [1]	inhibition [2]	ΔTm [3]	inhibition [4]	IC50 [5]	SMILES
inactive	Active	2.8 °C	> 50%		CCC(=O)Nc1nc(C)c(-c2csc(Nc3cc(OC)ccc3OC)n2)s1
Active	Active	2 °C	> 50%	1.3 to 1.4 µM	CCOCCCn1c(=S)[nH]c2cc(C(=O)NCC3COc4ccccc4O3)ccc2c1=O (centres undefined)
	Active	0 °C		5 µM	Cc1ccc(C(=O)CSc2nnc(-c3ccncc3)[nH]2)c(C)c1
	Active	1.3 °C		6 µM	Cc1ccc(NCCCC(=O)N/N=C/c2cc(Br)cc(Br)c2O)cc1
	Active	2 °C		3 µM	c1cc2[nH]c3c(c2c2nonc12)CCCC3
	Active	1.5 °C		3 µM	O=C(O)c1cc(-c2ccc(-c3ccccc3[N+](=O)[O-])o2)nc2ccc3ccccc3c12
Active	Active	2.2 °C		2 µM	O=C(NCC1COc2ccccc2O1)c1ccc(NC(=O)c2ccco2)cc1 (centres undefined)
Active	Active	2 °C	> 50%		CS(=O)(=O)c1ccc2nc(NC(=O)CCCOc3ccc(Cl)cc3)sc2c1
